# ChEMBL document CHEMBL4304756, “Second-Generation Tryptamine Derivatives Potently Sensitize Colistin Resistant Bacteria to Colistin” (ACS Med Chem Lett, 2019)
# Activity calls are given as the source filed them. No cut-off for these calls is given here.
# Assays:
# Klebsiella pneumoniae [1] = experiment: Potentiation of colistin-induced antibacterial activity against Klebsiella pneumoniae C3 assessed as reduction in colistin MIC at 7.5 uM incubated for 16 hrs by broth microdilution method (reference value: 512 ug/ml); assay type: functional; details: C3, 16 h
# Summary of the method: (§1)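 Colistin MIC was measured against chromosomally colistin-resistant strains (K. pneumoniae B9, C3; A. baumannii 4106, among four strains) with adjuvant at fixed levels from 20 μM down to 7.5 μM. Fold reduction was reported against colistin alone, with the CLSI breakpoint taken as ≤2 μg/mL.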
# Klebsiella pneumoniae [2] = experiment: Potentiation of colistin-induced antibacterial activity against Klebsiella pneumoniae B9 assessed as reduction in colistin MIC at 15 uM incubated for 16 hrs by broth microdilution method (reference value: 512 ug/ml); assay type: functional; details: B9, 16 h
# Escherichia coli = experiment: Potentiation of colistin-induced antibacterial activity against Escherichia coli YD626 harbouring mcr-1 gene assessed as reduction in colistin MIC at 15 uM incubated for 16 hrs by broth microdilution method; assay type: functional, organism-based
# Summary of the method: (§2)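 For the dose-response, colistin MIC was measured against mcr-1 plasmid-bearing E. coli, K. pneumoniae and A. baumannii while the adjuvant concentration was lowered stepwise (30, 15 μM, down to 5 μM). The aim was to find where the MIC rose above the 2 μg/mL CLSI susceptibility breakpoint.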
# Klebsiella pneumoniae [3] = experiment: Potentiation of colistin-induced antibacterial activity against Klebsiella pneumoniae B9 assessed as reduction in colistin MIC at 20 uM incubated for 16 hrs by broth microdilution method (reference value: 512 ug/ml); assay type: functional; details: B9, 16 h
# Acinetobacter baumannii [4] = experiment: Potentiation of colistin-induced antibacterial activity against Acinetobacter baumannii 17978 harbouring mcr-1 gene assessed as colistin sensitization activity at 30 uM incubated for 16 hrs by broth microdilution method; assay type: functional, organism-based
# Acinetobacter baumannii [5] = experiment: Potentiation of colistin-induced antibacterial activity against Acinetobacter baumannii 17978 harbouring mcr-1 gene assessed as reduction in colistin MIC at 5 uM incubated for 16 hrs by broth microdilution method (reference value: 16 ug/ml); assay type: functional; details: Acinetobacter baumannii, 17978, 16 h; summary of the method: as §2
# Klebsiella pneumoniae [6] = experiment: Potentiation of colistin-induced antibacterial activity against Klebsiella pneumoniae 2210291 harbouring mcr-1 gene assessed as reduction in colistin MIC at 15 uM incubated for 16 hrs by broth microdilution method; assay type: functional, organism-based; summary of the method: as §2
# Acinetobacter baumannii [7] = experiment: Potentiation of colistin-induced antibacterial activity against Acinetobacter baumannii 3941 assessed as reduction in colistin MIC at 20 uM incubated for 16 hrs by broth microdilution method (reference value: 512 ug/ml); assay type: functional; details: Acinetobacter baumannii, 3941, 16 h
# Acinetobacter baumannii [8] = experiment: Antivirulence activity in Acinetobacter baumannii 4106 infected Galleria mellonella larvae model assessed as survival rate at 50 mg/kg measured at 24 hrs interval over 4 days; assay type: functional
# Summary of the method: (§3)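 A. baumannii 4106 was given to Galleria mellonella larvae at 6 × 10^5 CFU, the lethal inoculum found by dose escalation. Larvae were treated with colistin 50 mg/kg, adjuvant 50 mg/kg, colistin plus adjuvant (50 mg/kg each), or tigecycline 100 mg/kg as positive control. Survival was scored out to day 4.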
# Klebsiella pneumoniae [9] = experiment: Potentiation of colistin-induced antibacterial activity against Klebsiella pneumoniae 2210291 assessed as colistin MIC at 50 uM incubated for 16 hrs by broth microdilution method (reference value: 1 ug/ml); assay type: functional; details: Klebsiella pneumoniae, 2210291, 16 h
# Acinetobacter baumannii [10] = experiment: Potentiation of colistin-induced antibacterial activity against Acinetobacter baumannii 17978 harbouring mcr-1 gene assessed as colistin sensitization activity in presence of Tween 80 at 30 uM incubated for 16 hrs by broth microdilution method; assay type: functional, organism-based
# Summary of the method: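 To exclude nonspecific aggregation, colistin resensitization of A. baumannii 17978+mcr-1 was run with adjuvant at 30 μM, with and without 0.01% Tween 80.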
# [11] = Cytotoxicity against mouse 4T1 cells assessed as reduction in cell viability incubated for 18 hrs by MTT assay; assay type: cell-based
# Summary of the method: (§4)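 4T1 mouse mammary tumor cells exposed to compound for 18 h, alone or together with colistin at 1 μg/mL. Medium then aspirated and replaced with 0.5 mg/mL MTT in culture medium for colorimetric viability read-out. CT50 taken as the concentration giving 50% cell viability.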
# Acinetobacter baumannii [12] = experiment: Antivirulence activity in Acinetobacter baumannii 4106 infected Galleria mellonella larvae model assessed as survival rate in presence of colistin at 50 mg/kg measured at 24 hrs interval over 4 days (reference value: 7 %); assay type: functional; summary of the method: as §3
# Acinetobacter baumannii [13] = experiment: Potentiation of colistin-induced antibacterial activity against Acinetobacter baumannii 4106 assessed as reduction in colistin MIC at 15 uM incubated for 16 hrs by broth microdilution method (reference value: 1024 ug/ml); assay type: functional; details: Acinetobacter baumannii, 4106, 16 h
# Acinetobacter baumannii [14] = experiment: Potentiation of colistin-induced antibacterial activity against Acinetobacter baumannii 3941 assessed as reduction in colistin MIC at 10 uM incubated for 16 hrs by broth microdilution method (reference value: 512 ug/ml); assay type: functional; details: Acinetobacter baumannii, 3941, 16 h
# Klebsiella pneumoniae [15] = experiment: Potentiation of colistin-induced antibacterial activity against Klebsiella pneumoniae C3 assessed as reduction in colistin MIC at 15 uM incubated for 16 hrs by broth microdilution method (reference value: 512 ug/ml); assay type: functional; details: C3, 16 h
# Klebsiella pneumoniae [16] = experiment: Potentiation of colistin-induced antibacterial activity against Klebsiella pneumoniae B9 assessed as reduction in colistin MIC at 5 uM incubated for 16 hrs by broth microdilution method (reference value: 512 ug/ml); assay type: functional; details: B9, 16 h
# Acinetobacter baumannii [17] = experiment: Potentiation of colistin-induced antibacterial activity against Acinetobacter baumannii 17978 harbouring mcr-1 gene assessed as colistin MIC at 50 uM incubated for 16 hrs by broth microdilution method (reference value: 16 ug/ml); assay type: functional; details: Acinetobacter baumannii, 17978, 16 h
# Klebsiella pneumoniae [18] = experiment: Potentiation of colistin-induced antibacterial activity against Klebsiella pneumoniae B9 assessed as reduction in colistin MIC at 7.5 uM incubated for 16 hrs by broth microdilution method (reference value: 512 ug/ml); assay type: functional; details: B9, 16 h
# Acinetobacter baumannii [19] = experiment: Potentiation of colistin-induced antibacterial activity against Acinetobacter baumannii 17978 assessed as colistin MIC at 50 uM incubated for 16 hrs by broth microdilution method (reference value: 2 ug/ml); assay type: functional; details: Acinetobacter baumannii, 17978, 16 h
# [20] = Cytotoxicity against mouse 4T1 cells assessed as reduction in cell viability in presence of 1 ug/ml colistin incubated for 18 hrs by MTT assay; assay type: cell-based; summary of the method: as §4
# Klebsiella pneumoniae [21] = experiment: Potentiation of colistin-induced antibacterial activity against Klebsiella pneumoniae 2210291 harbouring mcr-1 gene assessed as colistin MIC at 50 uM incubated for 16 hrs by broth microdilution method (reference value: 16 ug/ml); assay type: functional; details: Klebsiella pneumoniae, 2210291, 16 h
# Klebsiella pneumoniae [22] = experiment: Potentiation of colistin-induced antibacterial activity against Klebsiella pneumoniae B9 assessed as reduction in colistin MIC at 10 uM incubated for 16 hrs by broth microdilution method (reference value: 512 ug/ml); assay type: functional; details: B9, 16 h; summary of the method: as §1
# Klebsiella pneumoniae [23] = experiment: Potentiation of colistin-induced antibacterial activity against Klebsiella pneumoniae C3 assessed as reduction in colistin MIC at 20 uM incubated for 16 hrs by broth microdilution method (reference value: 512 ug/ml); assay type: functional; details: C3, 16 h; summary of the method: as §1
# Acinetobacter baumannii [24] = experiment: Potentiation of colistin-induced antibacterial activity against Acinetobacter baumannii 4106 assessed as reduction in colistin MIC at 20 uM incubated for 16 hrs by broth microdilution method (reference value: 1024 ug/ml); assay type: functional; details: Acinetobacter baumannii, 4106, 16 h
# Klebsiella pneumoniae [25] = experiment: Potentiation of colistin-induced antibacterial activity against Klebsiella pneumoniae C3 assessed as reduction in colistin MIC at 5 uM incubated for 16 hrs by broth microdilution method (reference value: 512 ug/ml); assay type: functional; details: C3, 16 h
compound,measurement,setting,value
O=C(NCCc1c[nH]c2ccc(Br)cc12)Nc1cc(Cl)c(Br)c(Cl)c1,MIC,Klebsiella pneumoniae [1],2 µg/mL
same,MIC,Klebsiella pneumoniae [2],≤ 0.25 µg/mL
same,Activity,Escherichia coli,Active
same,MIC,Klebsiella pneumoniae [3],≤ 0.25 µg/mL
same,Activity,Acinetobacter baumannii [4],Active
same,MIC,Acinetobacter baumannii [5],1 µg/mL
same,Activity,Klebsiella pneumoniae [6],Active
same,MIC,Acinetobacter baumannii [7],2 µg/mL
same,Activity,Acinetobacter baumannii [8],0%
same,MIC,Klebsiella pneumoniae [9],0.5 µg/mL
same,Activity,Acinetobacter baumannii [10],Active
same,CC50 at 18 h,[11],94.1 µM
same,Activity,Acinetobacter baumannii [12],47%
same,MIC,Acinetobacter baumannii [13],≤ 0.5 µg/mL
same,MIC,Acinetobacter baumannii [14],4 µg/mL
same,MIC,Klebsiella pneumoniae [15],0.5 µg/mL
same,MIC,Klebsiella pneumoniae [16],0.5 µg/mL
same,MIC,Acinetobacter baumannii [17],0.5 µg/mL
same,MIC,Klebsiella pneumoniae [18],≤ 0.25 µg/mL
same,MIC,Acinetobacter baumannii [19],0.5 µg/mL
same,CC50 at 18 h,[20],64.9 µM
same,MIC,Klebsiella pneumoniae [21],0.5 µg/mL
same,MIC,Klebsiella pneumoniae [22],≤ 0.25 µg/mL
same,MIC,Klebsiella pneumoniae [23],0.5 µg/mL
same,MIC,Acinetobacter baumannii [24],≤ 0.5 µg/mL
same,MIC,Klebsiella pneumoniae [25],4 µg/mL
